By EC50 is commonly meant the concentration that produces a half-maximal response. Broadly, the CC50 is the concentration at which the toxic effect on the cells reaches its halfway point. The term half-life denotes how long it takes for the measured level to halve. What is called solubility is how much of the substance goes into solution per volume. The bioavailability is dose-corrected exposure relative to a reference, in per cent. Broadly, the clearance is the rate of elimination divided by the concentration. Broadly, the IC50 is the midpoint of a concentration-inhibition curve. The term Papp A→B denotes the apparent permeability from the apical to the basolateral side of a cell layer. By AUC(0-t) is commonly meant the area under the concentration-time curve up to a stated or last time point. For orientation: Cmax means the peak of the concentration-time curve.

In series [1] the test system is dengue virus type 2. As to the kind of experiment: Antiviral activity against Dengue virus 2 Rega infected in African green monkey Vero cells assessed as reduction in viral yield after 4 days by qRT-PCR analysis. The format is functional, organism-based. The procedure, abridged: (§1)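 Virus yield reduction in Vero cells (seeded 5×10^4/well). Next day infected with DENV (MOI 0.01) in assay medium (MEM, 2% FBS, 0.075% bicarbonate, 2 mM L-glutamine). After 1 h, input virus was removed and cells rinsed 3 times. Medium with 3- or 5-fold compound serial dilutions was then added. Incubation was 4 days (DENV-2, DENV-4) or 7 days (DENV-1, DENV-3). Supernatant viral RNA was measured by RT-qPCR, and EC50 obtained by logarithmic interpolation.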
(In general: Real-time PCR tracks product formation cycle by cycle.)

Series [2] in a line: Selectivity index, ratio of CC50 for African green monkey Vero cells to EC50 for Dengue virus 2 Rega. The format is toxicity. To be noted: read-out: Ratio CC50/EC50.
Another series deals with dengue virus type 4. As to the kind of experiment: Antiviral activity against Dengue virus 4 DAKHD34460 infected in African green monkey Vero cells assessed as reduction in viral yield after 4 days by qRT-PCR analysis. In kind it is functional, organism-based. The settings on record: 96 h. A digest of the protocol: as §1
Series [3] can be described thus: (§2) Cytotoxicity against African green monkey Vero cells assessed as cell growth inhibition after 4 days by MTS/PMS method. The settings on record: chlorocebus sabaeus, Vero cells. In kind it is cell-based. The procedure, abridged: (§3)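 Cytotoxicity run as in the yield assay, but without virus. Vero cells (5×10^4/well) were exposed to 3- or 5-fold serial dilutions in MEM with 2% FBS. Viability was read by the MTS/PMS colorimetric method. CC50 was derived by logarithmic interpolation.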

Series [4] relates to Salmonella typhimurium. The series can be described thus: Mutagenicity in Salmonella typhimurium in absence of human liver S9 fraction by Ames test. In kind it is toxicity, organism-based. To be noted: salmonella enterica subsp. enterica serovar typhimurium. In general terms: In the Ames test, an excess of revertant colonies over the control signals mutagenicity.
For the next series, the system named is dengue virus type 1. As to the kind of experiment: Antiviral activity against Dengue virus 1 Djibouti D1/H/IMTSSA/98/606 infected in African green monkey Vero cells assessed as reduction in viral yield after 7 days by qRT-PCR analysis. In kind it is functional, organism-based. To be noted: Djibouti D1/H/IMTSSA/98/606, Vero, 168 h. A digest of the protocol: as §1

The subject of another series is dengue virus type 3. As to the kind of experiment: Antiviral activity against Dengue virus 3 H87 infected in African green monkey Vero cells assessed as reduction in viral yield after 7 days by qRT-PCR analysis. The format is functional, organism-based. To be noted: 168 h. The procedure, abridged:
as §1

Series [5] relates to dengue virus type 2. As to the kind of experiment: Antiviral activity against Dengue virus 2 Rega infected in African green monkey Vero cells assessed as log10 reduction of viral RNA replication at nontoxic dose after 4 days by qRT-PCR analysis relative to control. In kind it is functional.
Series [6] has as its system Salmonella typhimurium. The series can be described thus: Mutagenicity in Salmonella typhimurium in presence of human liver S9 fraction by Ames test. In kind it is toxicity, organism-based. To be noted: salmonella enterica subsp. enterica serovar typhimurium.
Series [7] can be described thus: Half life in human liver microsomes. The format is ADME, microsome.
Series [8] is described as follows: Solubility of the compound in DMSO solution at pH 7.4. The format is physicochemical. The settings on record: read-out: solubility. A digest of the protocol:
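Solubility measured at pH 7.4, starting from a DMSO solution.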

Series [9] in a line: Oral bioavailability in rat at 10 mg/kg. The settings on record: in vivo. The format is ADME, organism-based. A digest of the protocol: (§4)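 Rat PK. Intravenous dose was 2.5 mg/kg in PEG400/water 7/3. Oral dose was 10 mg/kg in PEG400.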
A short description of series [10]: Clearance in rat at 2.5 mg/kg, iv. The format is ADME, organism-based. The settings on record: in vivo. The procedure, abridged: as §4
A further series has as its target Cytochrome P450 3A4 (Homo sapiens, UniProt P08684). As to the kind of experiment: Inhibition of CYP3A4 (unknown origin). In kind it is ADME.
Another series deals with Cytochrome P450 2D6 (Homo sapiens, UniProt P10635). The series can be described thus: Inhibition of CYP2D6 (unknown origin). In kind it is ADME.
Cytochrome P450 2D6, sequence (P10635 whole entry): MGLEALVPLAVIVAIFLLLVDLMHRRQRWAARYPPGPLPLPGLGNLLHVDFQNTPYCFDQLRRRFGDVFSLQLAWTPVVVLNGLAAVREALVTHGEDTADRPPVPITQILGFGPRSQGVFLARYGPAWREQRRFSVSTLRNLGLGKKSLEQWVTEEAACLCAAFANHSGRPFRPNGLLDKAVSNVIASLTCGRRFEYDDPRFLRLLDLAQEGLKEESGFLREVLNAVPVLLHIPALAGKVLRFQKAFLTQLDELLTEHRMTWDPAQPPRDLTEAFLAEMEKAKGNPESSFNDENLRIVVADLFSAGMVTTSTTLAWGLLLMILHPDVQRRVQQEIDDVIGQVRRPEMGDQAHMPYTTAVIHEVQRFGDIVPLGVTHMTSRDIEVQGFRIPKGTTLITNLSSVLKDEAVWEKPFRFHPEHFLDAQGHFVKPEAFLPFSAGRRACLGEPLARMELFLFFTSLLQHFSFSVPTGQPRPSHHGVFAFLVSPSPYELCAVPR
The nature of series [11]: Volume of distribution at steady state in rat at 2.5 mg/kg, iv. The format is ADME, organism-based. To be noted: in vivo, read-out: Vdss. A digest of the protocol:
as §4

Series [12] is described as follows: Protein binding in rat plasma. In kind it is ADME, cell-free. To be noted: read-out: PPB (converted).
The target of series [13] is Voltage-gated inwardly rectifying potassium channel KCNH2 (Homo sapiens, UniProt Q12809). The series can be described thus: Inhibition of human ERG.
Voltage-gated inwardly rectifying potassium channel KCNH2, sequence (Q12809 whole entry): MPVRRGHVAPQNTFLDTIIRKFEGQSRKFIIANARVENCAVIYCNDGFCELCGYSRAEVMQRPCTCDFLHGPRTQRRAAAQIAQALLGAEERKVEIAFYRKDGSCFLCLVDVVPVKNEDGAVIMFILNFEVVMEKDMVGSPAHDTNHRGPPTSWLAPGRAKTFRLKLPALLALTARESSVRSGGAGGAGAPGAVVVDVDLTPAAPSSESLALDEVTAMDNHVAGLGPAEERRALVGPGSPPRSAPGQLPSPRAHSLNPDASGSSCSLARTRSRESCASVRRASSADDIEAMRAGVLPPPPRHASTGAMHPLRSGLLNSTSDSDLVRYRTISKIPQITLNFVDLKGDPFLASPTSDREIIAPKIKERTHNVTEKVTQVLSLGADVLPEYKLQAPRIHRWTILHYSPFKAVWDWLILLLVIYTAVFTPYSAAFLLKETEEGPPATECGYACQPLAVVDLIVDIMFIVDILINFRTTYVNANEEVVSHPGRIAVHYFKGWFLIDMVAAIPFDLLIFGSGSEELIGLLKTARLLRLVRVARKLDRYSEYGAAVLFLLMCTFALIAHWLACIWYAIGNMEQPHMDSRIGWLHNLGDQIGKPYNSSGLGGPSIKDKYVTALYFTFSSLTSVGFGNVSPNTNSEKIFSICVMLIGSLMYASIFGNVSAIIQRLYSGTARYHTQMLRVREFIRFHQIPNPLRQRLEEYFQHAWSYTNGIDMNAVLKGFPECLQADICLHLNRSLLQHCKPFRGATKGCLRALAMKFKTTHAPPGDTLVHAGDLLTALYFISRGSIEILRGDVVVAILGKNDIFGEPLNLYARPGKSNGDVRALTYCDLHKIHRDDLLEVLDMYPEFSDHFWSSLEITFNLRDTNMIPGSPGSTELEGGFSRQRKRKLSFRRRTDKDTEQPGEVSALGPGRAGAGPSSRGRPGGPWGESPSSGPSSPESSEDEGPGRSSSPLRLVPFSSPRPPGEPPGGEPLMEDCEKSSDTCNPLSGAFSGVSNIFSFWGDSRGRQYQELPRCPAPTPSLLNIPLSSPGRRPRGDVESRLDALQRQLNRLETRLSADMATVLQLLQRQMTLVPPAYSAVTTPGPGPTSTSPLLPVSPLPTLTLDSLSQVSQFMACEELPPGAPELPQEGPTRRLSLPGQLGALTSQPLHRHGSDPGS
The next series addresses Cytochrome P450 2C19 (Homo sapiens, UniProt P33261). As to the kind of experiment: Inhibition of CYP2C19 (unknown origin). In kind it is ADME.
The subject of a further series is Vero. The series is described as §2. To be noted: chlorocebus sabaeus, vero, 96 h. In kind it is cell-based. A digest of the protocol: as §3
A further series concerns the target T1, Cytochrome P450 1A2 (Homo sapiens, UniProt P05177).
T1 sequence (P05177 whole entry): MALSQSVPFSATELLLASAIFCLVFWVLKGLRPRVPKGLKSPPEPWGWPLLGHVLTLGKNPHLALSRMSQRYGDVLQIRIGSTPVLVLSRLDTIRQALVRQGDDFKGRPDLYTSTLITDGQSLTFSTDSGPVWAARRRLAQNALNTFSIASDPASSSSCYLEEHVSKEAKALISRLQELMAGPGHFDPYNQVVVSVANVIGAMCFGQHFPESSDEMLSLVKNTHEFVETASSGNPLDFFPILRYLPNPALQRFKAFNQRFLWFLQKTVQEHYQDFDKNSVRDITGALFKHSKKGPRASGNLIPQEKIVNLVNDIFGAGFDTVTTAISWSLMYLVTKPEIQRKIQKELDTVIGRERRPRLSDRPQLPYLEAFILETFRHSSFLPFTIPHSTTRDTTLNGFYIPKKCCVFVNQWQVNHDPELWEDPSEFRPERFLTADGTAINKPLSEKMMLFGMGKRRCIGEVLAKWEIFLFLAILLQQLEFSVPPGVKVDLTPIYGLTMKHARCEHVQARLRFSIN
The series can be described thus: Inhibition of CYP1A2 (unknown origin). The format is ADME.

The nature of series [14]: Drug metabolism in rat liver microsomes after 15 mins. In kind it is ADME, microsome. A digest of the protocol: (§5)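 Percentage of compound metabolized after 15 min incubation with human or rat liver microsomes.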
(In general: Microsomes from liver hold many membrane-bound enzymes, among them those of drug oxidation.)

The subject of the next series is P-gp (MDR1). The series can be described thus: Apparent permeability across apical to basolateral side in MDR1 transfected pig LLC-PK1 cells in absence of P-gp inhibitor GF120918. To be noted: LLC-PK1. In kind it is ADME, cell-based, Sus scrofa. A digest of the protocol: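 Permeability measured in MDR1-transfected LLC-PK1 cells without the P-gp inhibitor GF120918.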

Series [15] can be described thus: Half life in rat at 2.5 mg/kg, iv. In kind it is ADME, organism-based. The settings on record: in vivo. A digest of the protocol: as §4
A short description of series [16]: Drug metabolism in human liver microsomes after 15 mins. In kind it is ADME, microsome. A digest of the protocol: as §5
The target in another series is Cytochrome P450 2C9 (Homo sapiens, UniProt P11712). As to the kind of experiment: Inhibition of CYP2C9 (unknown origin). The format is ADME.
Cytochrome P450 2C9, sequence (P11712 whole entry): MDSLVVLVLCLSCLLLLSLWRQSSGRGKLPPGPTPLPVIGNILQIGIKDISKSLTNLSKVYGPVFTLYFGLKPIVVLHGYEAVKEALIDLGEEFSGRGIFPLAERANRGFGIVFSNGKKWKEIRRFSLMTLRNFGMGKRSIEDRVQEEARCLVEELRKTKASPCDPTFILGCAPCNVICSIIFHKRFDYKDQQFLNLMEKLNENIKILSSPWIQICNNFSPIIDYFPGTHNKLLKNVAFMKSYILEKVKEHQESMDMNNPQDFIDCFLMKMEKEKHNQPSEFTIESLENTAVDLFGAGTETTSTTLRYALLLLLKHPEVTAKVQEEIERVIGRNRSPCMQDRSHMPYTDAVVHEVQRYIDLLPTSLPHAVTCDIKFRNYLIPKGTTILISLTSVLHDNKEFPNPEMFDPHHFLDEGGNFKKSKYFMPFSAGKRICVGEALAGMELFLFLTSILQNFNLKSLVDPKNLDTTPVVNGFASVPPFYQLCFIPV
Series [17] is described as follows: AUClast in rat at 10 mg/kg, po. In kind it is ADME, organism-based. The settings on record: in vivo. Set-up: dose 10 mg/kg, route oral, time 0 - last. A digest of the protocol:
as §4

A short description of series [18]: Cmax in rat at 10 mg/kg, po. In kind it is ADME, organism-based. Set-up: dose 10 mg/kg, route oral. The settings on record: in vivo. The procedure, abridged: as §4
Series [19] can be described thus: Protein binding in human plasma. In kind it is ADME, cell-free.
Setting [20] is: liver microsomes, read-out: Drug metabolism.

SMILES strings stand for the structures. Values after ≈ are worked out from the molar mass of the structure shown.

Cytochrome P450 3A4, sequence (P08684 whole entry): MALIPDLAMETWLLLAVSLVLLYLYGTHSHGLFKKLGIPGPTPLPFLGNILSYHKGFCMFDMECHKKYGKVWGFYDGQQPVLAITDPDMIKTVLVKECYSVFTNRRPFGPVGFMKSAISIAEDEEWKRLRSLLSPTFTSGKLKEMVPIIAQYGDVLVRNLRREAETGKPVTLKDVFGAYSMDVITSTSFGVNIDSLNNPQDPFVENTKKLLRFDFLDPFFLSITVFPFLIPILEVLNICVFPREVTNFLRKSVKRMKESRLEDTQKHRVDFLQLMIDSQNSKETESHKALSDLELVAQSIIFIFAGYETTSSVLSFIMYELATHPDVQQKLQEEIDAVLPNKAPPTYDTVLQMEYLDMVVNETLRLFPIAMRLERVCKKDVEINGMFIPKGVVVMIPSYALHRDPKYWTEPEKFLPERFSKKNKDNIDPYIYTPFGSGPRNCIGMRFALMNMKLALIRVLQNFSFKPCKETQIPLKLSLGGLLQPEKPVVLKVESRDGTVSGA
Cytochrome P450 2C19, sequence (P33261 whole entry): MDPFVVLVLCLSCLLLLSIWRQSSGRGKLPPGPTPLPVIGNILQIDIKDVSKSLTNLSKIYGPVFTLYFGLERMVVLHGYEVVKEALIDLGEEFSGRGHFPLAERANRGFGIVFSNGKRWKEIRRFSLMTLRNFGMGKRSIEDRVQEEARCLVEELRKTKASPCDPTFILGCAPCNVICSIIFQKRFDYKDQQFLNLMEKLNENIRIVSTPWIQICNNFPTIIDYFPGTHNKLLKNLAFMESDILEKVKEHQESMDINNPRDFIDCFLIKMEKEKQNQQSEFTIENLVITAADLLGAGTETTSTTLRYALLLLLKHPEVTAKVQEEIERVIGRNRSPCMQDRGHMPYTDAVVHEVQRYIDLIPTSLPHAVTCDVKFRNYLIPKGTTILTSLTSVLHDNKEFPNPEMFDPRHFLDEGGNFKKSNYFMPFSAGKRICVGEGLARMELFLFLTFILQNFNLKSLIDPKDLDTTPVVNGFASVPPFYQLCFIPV

Regarding `COc1ccc(NC(C(=O)c2c[nH]c3ccccc23)c2ccccc2)cc1OC` (stereo not given), the EC50 with dengue virus type 2 [1] (Dengue virus, Rega, Vero, 96 h) turned out to be 0.078 µM; in the series on dengue virus type 4, 4.5 µM; with dengue virus type 1, 1.6 µM; in the series on dengue virus type 3, 29.4 µM. In series [2], the selectivity ratio stood at 380. The CC50 at 96 h in series [3] was determined as 29 µM. Moreover, the Activity entry in the series with Salmonella typhimurium [4] and with Salmonella typhimurium [6] was “Non-Toxic” each time. In addition, the FC in the series with dengue virus type 2 [5] stood at 3.8.
As to `COc1cc(NC(C(=O)c2c[nH]c3ccc(CCCO)cc23)c2ccccc2)cc(OC)c1` (stereo not given), the EC50 with dengue virus type 2 [1] (Dengue virus, Rega, Vero, 96 h) stood at 0.096 µM. For the same compound, the CC50 at 96 h in series [3] amounted to 56 µM. This compound displayed a half-life in [7] of 0.633 h. Further, the solubility in series [8] came out at 23 µM (≈ 10.2 µg/mL).
In turn, `COc1cc(NC(C(=O)c2c[nH]c3ccccc23)c2ccccc2)cc(OCCO)c1` (single isomer, unassigned; (+)) gave a bioavailability in series [9] of 64%. The compound also had a clearance in series [10] of 35 mL/min/kg. Further, the IC50 against Cytochrome P450 3A4 was more than 10 µM; against Cytochrome P450 2D6, more than 10 µM; in series [13] it was more than 50 µM; at Cytochrome P450 2C19, 4.4 µM; at Cytochrome P450 1A2, more than 10 µM; against Cytochrome P450 2C9 it was 3.1 µM. In addition, the EC50 with dengue virus type 2 [1] (vero) is 0.012 µM. Further, the Vd in [11] was 5.8 L/kg. Moreover, the fraction unbound in series [12] is 0.008; in series [19] (read-out: PPB (converted)), 0.01. Besides, the CC50 in the series with Vero came to 105 µM. Also, the metabolised at 0.25 h in series [14] (setting [20]) amounted to 21%. In addition, the Papp A→B in the series with P-gp (MDR1) turned out to be 1.8 ×10⁻⁶ cm/s. Also, in series [15], the half-life is 2.4 h. For the same compound, the Drug metabolism in [16] (microsomes, 0.25 h) was determined as 2%. Moreover, the AUC(0-t) in series [17] worked out at 7.32 µM·h. In addition, in series [18], the peak level (Cmax) was 706 nM. The solubility in [8] was found to be 48 µM (≈ 20 µg/mL).
Compound `COc1cc(NC(C(=O)c2c[nH]c3ccccc23)c2ccccc2)cc(OC)c1` (single isomer, unassigned; (+)) came in with a bioavailability in series [9] of 7%. In series [10], the clearance came out at 67 mL/min/kg. Besides, the IC50 is more than 10 µM against Cytochrome P450 3A4; more than 10 µM against Cytochrome P450 2D6; 2.3 µM at Cytochrome P450 2C19; 1.4 µM against Cytochrome P450 1A2; 3.2 µM on Cytochrome P450 2C9. Also, the concentration for a half-maximal effect (EC50) was 0.001 µM in the series on dengue virus type 2 [1] (vero), 1.9 µM in the series on dengue virus type 4, 0.047 µM with dengue virus type 1 and 0.092 µM with dengue virus type 3. Moreover, the Vd in [11] turned out to be 26 L/kg. In series [12], the fraction unbound was 0.002. Besides, the cytotoxic concentration (CC50) at 96 h in series [3] was found to be 13 µM. Also, the Drug metabolism in series [14] (microsomes, 0.25 h) amounted to 37%. Besides, in the series on P-gp (MDR1), the Papp A→B was 7.6 ×10⁻⁶ cm/s. This compound also showed a half-life in series [15] of 4.7 h. In addition, the metabolised at 0.25 h in series [16] (setting [20]) worked out at 14%. The same compound showed an AUC(0-t) in series [17] of 0.422 µM·h. Besides, the Cmax in series [18] turned out to be 88 nM. The compound also had a PPB in series [19] of 99.7%. Moreover, the solubility in [8] amounted to 6 µM (≈ 2.32 µg/mL).

Values taken from ChEMBL document CHEMBL4196174, “Discovery of Indole Derivatives as Novel and Potent Dengue Virus Inhibitors” (J Med Chem, 2018).
